pIC50, pKi: −log10 of the molar value. Activity calls are given as the source filed them. No cut-off for these calls is given here.
What was measured:
[1] = biological target: T1, 5-hydroxytryptamine receptor 2A (Homo sapiens, UniProt P28223); experiment: biochemical; format: cell-based, HEK293
D(2) dopamine receptor [2] = biological target: T2, D(2) dopamine receptor (Homo sapiens, UniProt P14416); experiment: Agonist activity at human D2 receptor expressed in CHO-K1 cells co-expressing Galphaqi5 assessed as increase apomorphine-induced calcium mobilization measured for 30 secs by aequorin-derived luminescence assay relative to apomorphine; format: functional, cell-based
T2 sequence (P14416 whole entry): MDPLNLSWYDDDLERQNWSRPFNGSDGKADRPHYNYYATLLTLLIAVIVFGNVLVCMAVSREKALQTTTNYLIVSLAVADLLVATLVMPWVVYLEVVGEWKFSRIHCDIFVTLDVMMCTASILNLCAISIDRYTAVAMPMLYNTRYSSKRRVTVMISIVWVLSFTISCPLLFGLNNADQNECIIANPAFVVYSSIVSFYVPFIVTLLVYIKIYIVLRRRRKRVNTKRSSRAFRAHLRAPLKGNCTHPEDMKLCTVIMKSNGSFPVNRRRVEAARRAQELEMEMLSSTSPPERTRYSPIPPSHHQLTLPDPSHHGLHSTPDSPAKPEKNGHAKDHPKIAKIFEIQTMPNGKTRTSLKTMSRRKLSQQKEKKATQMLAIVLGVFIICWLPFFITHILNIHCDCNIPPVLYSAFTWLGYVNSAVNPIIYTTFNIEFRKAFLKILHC

D(2) dopamine receptor [3] = biological target: T2, D(2) dopamine receptor; experiment: Antagonist activity at human D2 receptor expressed in CHO-K1 cells co-expressing Galphaqi5 assessed as decrease in apomorphine-induced calcium mobilization preincubated for 30 mins followed by apomorphine challenge measured for 30 secs by aequorin-derived luminescence assay; format: functional, cell-based
[4] = biological target: T3, 5-hydroxytryptamine receptor 7 (Homo sapiens, UniProt P34969); experiment: biochemical; format: cell-based, CHO
T3 sequence (P34969 whole entry): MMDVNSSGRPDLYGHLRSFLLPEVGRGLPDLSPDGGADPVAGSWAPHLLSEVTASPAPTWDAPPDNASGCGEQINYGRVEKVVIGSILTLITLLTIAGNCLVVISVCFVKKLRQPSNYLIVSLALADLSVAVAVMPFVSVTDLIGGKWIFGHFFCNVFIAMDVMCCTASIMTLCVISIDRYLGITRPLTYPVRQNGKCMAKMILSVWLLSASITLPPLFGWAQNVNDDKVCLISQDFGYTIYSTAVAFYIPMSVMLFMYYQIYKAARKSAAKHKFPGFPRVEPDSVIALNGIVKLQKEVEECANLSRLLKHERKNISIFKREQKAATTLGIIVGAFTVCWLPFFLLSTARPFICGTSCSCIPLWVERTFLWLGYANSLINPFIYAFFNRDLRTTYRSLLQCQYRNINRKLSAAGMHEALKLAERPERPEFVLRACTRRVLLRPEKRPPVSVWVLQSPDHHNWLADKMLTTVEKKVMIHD

[5] = biological target: T4, 5-hydroxytryptamine receptor 1A (Homo sapiens, UniProt P08908); experiment: (§1) Antagonist activity at human 5-HT1A receptor expressed in CHO-K1 cells co-expressing Galpha16 assessed as decrease in serotonin calcium mobilization preincubated for 25 mins followed by serotonin challenge measured for 30 secs by aequorin-derived luminescence assay; format: functional, cell-based
T4 sequence (P08908 whole entry): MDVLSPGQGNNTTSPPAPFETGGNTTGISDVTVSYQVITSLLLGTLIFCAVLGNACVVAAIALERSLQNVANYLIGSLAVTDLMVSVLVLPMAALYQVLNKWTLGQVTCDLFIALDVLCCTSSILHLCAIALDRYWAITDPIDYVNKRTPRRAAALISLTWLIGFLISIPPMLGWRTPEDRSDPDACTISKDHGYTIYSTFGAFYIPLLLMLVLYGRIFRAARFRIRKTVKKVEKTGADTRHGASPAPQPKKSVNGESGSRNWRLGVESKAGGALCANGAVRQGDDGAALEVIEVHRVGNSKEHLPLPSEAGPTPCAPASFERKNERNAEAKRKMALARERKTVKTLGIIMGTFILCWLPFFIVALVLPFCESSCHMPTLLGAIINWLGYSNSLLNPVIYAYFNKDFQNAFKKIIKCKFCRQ

[6] = biological target: T5, 5-hydroxytryptamine receptor 1A (Homo sapiens) (UniProt P08908); experiment: as §1; format: functional, cell-based
T5 sequence (whole entry): T4 sequence (P08908 whole entry)

Mus musculus [7] = experiment: Antidepressant-like activity in Albino Swiss CD-1 mouse assessed as immobility time at 10 mg/kg, ip administered 30 mins prior to test measured for last 4 mins of 6 mins observation by forced swim test (reference value: 153.9 to 201.9 secs); format: functional
[8] = biological target: 5-hydroxytryptamine receptor 6 (Homo sapiens, UniProt P50406); experiment: Displacement of [3H]LSD from recombinant human 5-HT6 receptor expressed in CHO cells cell membranes after 60 mins by liquid scintillation counting method
5-hydroxytryptamine receptor 6, sequence (P50406 whole entry): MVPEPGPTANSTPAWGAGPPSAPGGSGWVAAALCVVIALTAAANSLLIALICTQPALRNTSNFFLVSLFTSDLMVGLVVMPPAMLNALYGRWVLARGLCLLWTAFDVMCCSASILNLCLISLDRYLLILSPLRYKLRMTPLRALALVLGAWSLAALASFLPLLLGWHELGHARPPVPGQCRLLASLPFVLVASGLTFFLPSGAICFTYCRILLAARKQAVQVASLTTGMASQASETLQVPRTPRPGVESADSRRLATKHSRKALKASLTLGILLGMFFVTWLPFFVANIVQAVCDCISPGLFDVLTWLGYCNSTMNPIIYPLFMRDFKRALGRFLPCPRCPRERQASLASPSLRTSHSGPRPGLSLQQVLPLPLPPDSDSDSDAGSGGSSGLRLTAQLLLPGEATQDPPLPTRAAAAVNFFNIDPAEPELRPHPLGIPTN

D(2) dopamine receptor [9] = biological target: T2, D(2) dopamine receptor; experiment: Displacement of [3H]methylspiperonee from recombinant human D2 receptor expressed in HEK293 cells cell membranes after 60 mins by liquid scintillation counting method
[10] = biological target: T1, 5-hydroxytryptamine receptor 2A; experiment: Antagonist activity at human 5-HT2A receptor expressed in CHO-K1 cells co-expressing Galpha16 assessed as decrease in serotonin calcium mobilization preincubated for 30 mins followed by serotonin challenge measured for 30 secs by aequorin-derived luminescence assay; format: functional, cell-based
[11] = biological target: T5, 5-hydroxytryptamine receptor 1A (Homo sapiens); experiment: Antagonist activity at human 5-HT1A receptor expressed in CHO-K1 cells co-expressing Galpha16 assessed as decrease in serotonin-induced calcium mobilization preincubated for 25 mins followed by serotonin challenge measured for 30 secs by aequorin-derived luminescence assay relative to control; format: functional, cell-based
Mus musculus [12] = experiment: Toxicity in Albino Swiss CD-1 mouse assessed as effect on locomotory activity at 1.25 to 5 mg/kg, ip administered for 30 mins prior to test measured for 1 min; format: organism-based; conditions: in vivo
[13] = biological target: T3, 5-hydroxytryptamine receptor 7; experiment: Antagonist activity at human 5-HT7 receptor expressed in CHO-K1 cells assessed as decrease in serotonin-induced cAMP level after 1 hr by TR-FRET assay relative to control; format: functional, cell-based
Mus musculus [14] = experiment: Antidepressant-like activity in Albino Swiss CD-1 mouse assessed as immobility time at 20 mg/kg, ip administered 30 mins prior to test measured for last 4 mins of 6 mins observation by forced swim test (reference value: 153.9 to 201.9 secs); format: functional
[15] = biological target: T3, 5-hydroxytryptamine receptor 7; experiment: Antagonist activity at human 5-HT7 receptor expressed in CHO-K1 cells assessed as decrease in serotonin-induced cAMP level after 1 hr by TR-FRET assay; format: functional, cell-based
Mus musculus [16] = experiment: Toxicity in Albino Swiss CD-1 mouse assessed as death at 30 mg/kg, ip; format: organism-based; conditions: in vivo
How it was run: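 Deaths counted in mice during maximal electroshock (MES) seizure testing after i.p. dosing, 6 mice per dose (3 or 1 at some top doses); recorded as number dead/number tested alongside protection and rotarod motor impairment (10 rpm); untreated control group included.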

[17] = biological target: T4, 5-hydroxytryptamine receptor 1A; experiment: Displacement of [3H]8-OH-DPAT from recombinant human 5-HT1A receptor expressed in HEK293 cell membranes after 60 mins by liquid scintillation counting method
[18] = biological target: T6, Alpha-1A adrenergic receptor (Homo sapiens, UniProt P35348); experiment: Displacement of [3H]prazosin from recombinant human alpha1 adrenoceptor expressed in CHO cell membranes after 30 mins by liquid scintillation counting method
T6 sequence (P35348 whole entry): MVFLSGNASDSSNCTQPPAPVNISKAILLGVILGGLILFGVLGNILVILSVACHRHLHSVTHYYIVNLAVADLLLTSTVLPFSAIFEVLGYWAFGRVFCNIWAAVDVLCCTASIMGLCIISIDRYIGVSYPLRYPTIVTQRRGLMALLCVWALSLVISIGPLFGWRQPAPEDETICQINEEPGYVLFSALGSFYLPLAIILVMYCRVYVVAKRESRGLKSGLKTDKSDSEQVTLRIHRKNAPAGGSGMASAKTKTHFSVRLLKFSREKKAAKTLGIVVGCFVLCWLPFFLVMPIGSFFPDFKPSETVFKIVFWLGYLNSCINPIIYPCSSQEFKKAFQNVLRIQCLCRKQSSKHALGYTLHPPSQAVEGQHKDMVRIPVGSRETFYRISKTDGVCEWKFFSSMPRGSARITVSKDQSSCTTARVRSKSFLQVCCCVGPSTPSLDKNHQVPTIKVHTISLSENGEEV

[19] = biological target: T3, 5-hydroxytryptamine receptor 7; experiment: Agonist activity at human 5-HT7 receptor expressed in CHO-K1 cells assessed as increase in serotonin-induced cAMP level after 1 hr by TR-FRET assay relative to serotonin; format: functional, cell-based
Mus musculus [20] = experiment: Anxiolytic-like activity in Albino Swiss CD-1 mouse assessed as increase in number of punished crossings at 2.5 to 5 mg/kg, ip administered for 30 mins prior to test measured for 1 min by four-plate test; format: functional, organism-based
How it was run: (§2)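 Four-plate test in mice, i.p., 30 min before test; vehicle 0.9% NaCl; doses 1.25–10 mg/kg; number of punished crossings counted; mean ± SEM, n = 8–10 mice per group; ANOVA F statistics.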

[21] = biological target: T5, 5-hydroxytryptamine receptor 1A (Homo sapiens); experiment: Agonist activity at human 5-HT1A receptor expressed in CHO-K1 cells co-expressing Galpha16 assessed as increase in calcium mobilization measured for 30 secs by aequorin-derived luminescence assay relative to serotonin; format: functional, cell-based
Mus musculus [22] = experiment: Antidepressant-like activity in Albino Swiss CD-1 mouse assessed as immobility time at 5 mg/kg, ip administered 30 mins prior to test measured for last 4 mins of 6 mins observation by forced swim test (reference value: 153.9 to 201.9 secs); format: functional
Mus musculus [23] = experiment: Anxiolytic-like activity in Albino Swiss CD-1 mouse assessed as increase in number of punished crossings at 1.25 mg/kg, ip administered for 30 mins prior to test measured for 1 min by four-plate test; format: functional, organism-based
How it was run: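 Four-plate test in mice; compounds or clorazepate given i.p. 30 min before testing, vehicle 0.9% NaCl; read-out was number of punished crossings; mean ± SEM, n = 8–10 mice per group; doses compared with one-way statistics (F) against vehicle.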

Mus musculus [24] = experiment: Toxicity in Albino Swiss CD-1 mouse assessed as effect on locomotory activity at 5 to 10 mg/kg, ip administered for 30 mins prior to test measured for 1 min; format: organism-based; conditions: in vivo
How it was run: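 Mice dosed i.p. 30 min before test; vehicle groups received 0.9% NaCl. Spontaneous locomotion scored as number of crossings during a 1-min session. Each dose compared with its own vehicle group by Student t-test; mean ± SEM, n = 8–10 mice per group.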

Mus musculus [25] = experiment: Anxiolytic-like activity in Albino Swiss CD-1 mouse assessed as increase in number of punished crossings at 5 to 10 mg/kg, ip administered for 30 mins prior to test measured for 1 min by four-plate test; format: functional, organism-based
How it was run: as §2

Mus musculus [26] = experiment: Anxiolytic-like activity in Albino Swiss CD-1 mouse assessed as increase in number of punished crossings at 10 mg/kg, ip administered for 30 mins prior to test measured for 1 min by four-plate test; format: functional, organism-based
How it was run: as §2

[27] = biological target: T5, 5-hydroxytryptamine receptor 1A (Homo sapiens); experiment: Displacement of [3H]8-OH-DPAT from recombinant human 5-HT1A receptor expressed in HEK293 cell membranes at 10^-5 M after 60 mins by liquid scintillation counting method
[28] = biological target: T7, Alpha-1A adrenergic receptor (Homo sapiens) (UniProt P35348); experiment: Displacement of [3H]prazosin from recombinant human alpha1 adrenoceptor expressed in CHO cell membranes at 10^-5 M after 30 mins by liquid scintillation counting method
T7 sequence (whole entry): T6 sequence (P35348 whole entry)

[29] = biological target: T3, 5-hydroxytryptamine receptor 7; experiment: Displacement of [3H]LSD from recombinant human 5-HT7 receptor expressed in CHO cell membranes at 10^-5 M after 60 mins by liquid scintillation counting method
D(2) dopamine receptor [30] = biological target: T2, D(2) dopamine receptor; experiment: Displacement of [3H]methylspiperonee from recombinant human D2 receptor expressed in HEK293 cell membranes at 10^-5 M after 60 mins by liquid scintillation counting method

T1 sequence (P28223 whole entry): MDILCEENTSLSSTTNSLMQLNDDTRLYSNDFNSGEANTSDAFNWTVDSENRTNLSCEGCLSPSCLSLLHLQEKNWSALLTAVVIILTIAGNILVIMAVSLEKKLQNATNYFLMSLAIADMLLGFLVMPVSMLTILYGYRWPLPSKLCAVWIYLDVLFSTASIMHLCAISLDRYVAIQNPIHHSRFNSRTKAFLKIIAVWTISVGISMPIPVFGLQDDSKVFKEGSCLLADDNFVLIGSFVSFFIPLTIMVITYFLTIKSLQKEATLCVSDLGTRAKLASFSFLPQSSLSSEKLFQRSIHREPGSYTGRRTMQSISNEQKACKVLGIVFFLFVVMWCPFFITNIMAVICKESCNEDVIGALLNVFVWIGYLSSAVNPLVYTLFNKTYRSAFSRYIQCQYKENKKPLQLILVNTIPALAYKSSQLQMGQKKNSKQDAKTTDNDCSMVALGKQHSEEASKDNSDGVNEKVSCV

| Structure (SMILES) | pKi [1] | Emax (D(2) dopamine receptor [2]) [%] | pIC50 (D(2) dopamine receptor [3]) | Kb (D(2) dopamine receptor [3]) [nM] | pKi [4] | pIC50 [5] | Kb [6] [nM] | Time (Mus musculus [7]) [s] | pKi [8] | pKi (D(2) dopamine receptor [9]) | Emax [11] [%] | Emax [13] [%] | Time (Mus musculus [14]) [s] | pIC50 [15] | Kb [15] [nM] | Activity (Mus musculus [16]) | pKi [17] | pKi [18] | Time (Mus musculus [22]) [s] | Activity (Mus musculus [24]) | further results |
| --- | --- | --- | --- | --- | --- | --- | --- | --- | --- | --- | --- | --- | --- | --- | --- | --- | --- | --- | --- | --- | --- |
| COc1ccccc1N1CCN(CCOCCOc2cc(C)cc(C)c2C)CC1.Cl.Cl | 6.80 | 1 | 7.11 | 23.4 | 7.05 | 6.42 | 92.3 | 141.9 | 5.81 | 6.79 | 4 | 11 | 156.1 | 5.63 | 995 | Non-Toxic | 7.49 | 7.85 | 165.6 | – | pIC50 [10]: 5.40; Activity (Mus musculus [12]): Non-Toxic; Emax [19]: 9%; Activity (Mus musculus [20]): Active; Emax [21]: 5% |
| O=C(O)C1N=C(c2ccccc2)c2cc(Cl)ccc2NC1=O (stereo not given) | – | – | – | – | – | – | – | – | – | – | – | – | – | – | – | – | – | – | – | – | Activity (Mus musculus [23]): Active |
| COc1ccccc1N1CCN(CCCOc2ccc(C)cc2C)CC1.Cl | 6.28 | 2 | 7.75 | 5.29 | 7.82 | 8.14 | 1.8 | 198.1 | < 5.30 | 7.01 | 2 | 5 | 197.3 | 5.98 | 448 | Non-Toxic | 8.70 | 7.96 | 182.6 | Non-Toxic | Activity (Mus musculus [25]): inactive; Emax [19]: 0%; Emax [21]: 5% |
| Cc1cc(C)c(OCCOCCN2CCN(CCO)CC2)c(C)c1.Cl.Cl | < 5.30 | – | – | – | – | – | – | 198.1 | < 5.30 | – | – | – | 197.3 | – | – | – | – | – | 182.6 | Non-Toxic | Activity (Mus musculus [26]): Active; inhibition [27]: inactive; inhibition [28]: inactive; inhibition [29]: inactive; inhibition (D(2) dopamine receptor [30]): inactive |
| Cc1cc(C)c(OCCOCCN2CCN(Cc3ccccc3)CC2)c(C)c1.Cl.Cl | 6.30 | – | – | – | 5.50 | – | – | 182.4 | < 5.30 | – | – | – | 157.5 | – | – | – | – | – | 176.5 | Non-Toxic | Activity (Mus musculus [26]): Active; inhibition [27]: inactive; inhibition [28]: inactive; inhibition (D(2) dopamine receptor [30]): inactive |
